From PubChem
Shown are actives, neighbours in structure and some others; about 1.3% of the full set was active somewhere.
PAX8 reporter = inhibitors of PAX8-driven TPO luciferase reporter, primary screen, RMG-I cells, single concentration | inhibition, % at 12.6 µM | SteadyGlo, 24 h | AID 652154, 2013 | 360,000 tested, 1.2% active;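 active = mean replicate inhibition at least 60% with every replicate also reaching 60%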;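 note: luciferase light reporting Pax8 driven TPO promoter activity; plate controls were median of neutral control wells for no effect and mitoxantrone controls for full effect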
RAD54 branch = inhibitors of human RAD54 branch migration, primary screen, biochemical, fluorescence, single point; inhibition, % at 10.4 µM; 360,000 tested, 0.14% active; RAD54 Holliday junction branch migration, FAM/BHQ fluorescence;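 active = mean normalized replicate activity at least 40 and at least half of replicates scoring 40 or more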;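 note: 0% = median of neutral control wells and 100% = median of positive control wells; inhibitors cause a drop in the FAM fluorescence signal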
FN deposit inh = inhibitors of fibronectin matrix deposition, primary screen, AH1F cells, Alexa488-fibronectin fluorescence, plate reader; AH1F fibroblasts, overnight; inhibition, % at 12.6 µM; 350,000 tested, 0.086% active; AID 743247, 2014;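 active = mean inhibition across replicates of 30% or more, regardless of how many single replicates reach that level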;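 note: positive control wells lacked labelled fibronectin entirely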
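Test system: AH1F fibroblast monolayer depositing Alexa488-labelled fibronectin into matrix. Input: 10000 cells per well. Technique: fluorescence, ex 485 nm, em 525 nm. Buffer or medium: DMEM plus 2% serum, read in PBS. Timing: 1 h cell adhesion before compound, then overnight fibronectin incubation. Compound: single dose, pinned. Read-out basis: inhibition from reduced deposited-fibronectin fluorescence.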
RAD52 anneal inh = RAD52 DNA annealing inhibitors, primary screen, biochemical, FRET, single point, set 2 | 360,000 tested, 0.46% active | inhibition, % at 18.7 µM | recombinant RAD52 DNA annealing, FRET fluorescence | DNA repair protein RAD52 homolog (Homo sapiens), P43351;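 active = every replicate showing at least 50% inhibition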
Target sequence (P43351 whole entry, looked up): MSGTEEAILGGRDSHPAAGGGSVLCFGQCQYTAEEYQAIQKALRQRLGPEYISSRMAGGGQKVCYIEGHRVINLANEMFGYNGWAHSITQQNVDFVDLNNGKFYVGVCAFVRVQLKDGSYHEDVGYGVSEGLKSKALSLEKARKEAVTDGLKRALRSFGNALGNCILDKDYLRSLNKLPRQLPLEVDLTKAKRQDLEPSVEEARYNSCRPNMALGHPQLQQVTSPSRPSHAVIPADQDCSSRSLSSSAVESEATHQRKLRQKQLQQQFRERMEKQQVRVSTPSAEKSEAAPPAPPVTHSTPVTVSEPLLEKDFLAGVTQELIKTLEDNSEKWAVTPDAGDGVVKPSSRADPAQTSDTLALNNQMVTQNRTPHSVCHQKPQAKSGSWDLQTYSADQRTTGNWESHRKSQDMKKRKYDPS
Starred values were filed as active, the others as inactive; / = not tested or not shown; ! = not confirmed by another sample.

SMILES	PAX8 reporter	RAD54 branch	FN deposit inh	RAD52 anneal inh
COC(=O)C[C@H]1CC[C@@H]2[C@@H](COc3ccc(NC(=O)Cc4cccs4)cc3C(=O)N2C)O1	6	4	40*	4
CCc1ccc(NC(=O)C(C)Oc2nnc(-c3cccs3)c(-c3cccs3)n2)cc1 (centres undefined)	/	-7	/	/
C=C(C)c1cccc(C(C)(C)NC(=O)N2CCN(c3ccccc3OC)CC2)c1	106*	/	1	-13
COc1cccc(CN2CCN(C(c3ccccc3)c3ccccc3)CC2)c1O	25	-3	0	-5
Cc1ccc(S(=O)(=O)N(C)C[C@@H]2OCCCC[C@H](C)Oc3ccc(NC(=O)Nc4ccc(C(F)(F)F)cc4)cc3C(=O)N([C@H](C)CO)C[C@H]2C)cc1	61*	-5	0	-29
O=C(C[C@H]1C[C@H](C(=O)N2CCCCC2)[C@@]2(CCc3ccccc3)c3[nH]c4ccc(Cl)cc4c3CCN2C1=O)NCc1ccco1	73*	2	11	3
Cc1cc(C)cc(NC(=O)C(Nc2ccccc2)c2ccccc2)c1 (centres undefined)	13	/	-14	-9
CCCC#Cc1ccc2c(c1)O[C@H](CN(C)Cc1ccccc1)[C@@H](C)CN([C@@H](C)CO)S2(=O)=O	6	/	7	/
Cc1ccc(-c2nc(-c3ccccn3)no2)cc1Cl	81*	5	-1	/
CCCn1c(N)c(Br)c(=O)[nH]c1=O	16	-1	-2	-10
Nc1cccc2nc3ccccc3cc12	/	106*	-10	/
COc1ccc2c3c(n(C)c2c1)[C@@H](CO)NCC31CN(CC2CC2)C1	/	/	/	56*
O=C(Nc1ccc(Cl)cc1)NC1(C(=O)NCCCN2CCOCC2)CCCCC1	/	12	/	/
O=C(CSc1nc2ccccc2c(=O)n1Cc1ccc(F)cc1)NCc1cccs1	0	/	/	-18
COc1cccc2cc(C(=O)OCC(=O)NC3CCCC(C)C3C)c(=O)oc12 (centres undefined)	1	-13	-8	-15
CC(=O)N1[C@H](CNC(=O)C2CC2)[C@@H](c2ccc(-c3ccc(F)cc3)cc2)[C@@H]1CO	-14	-5	4	-14
C[C@H](O)C#Cc1ccc2c(c1)O[C@@H](CN(C)Cc1ccc(-c3ccccc3)cc1)[C@@H](C)CN([C@H](C)CO)S2(=O)=O	94*	-32	/	-3
COc1cccc(-c2ccc3n(c2=O)C[C@H]2[C@H](CO)[C@@H](C(=O)N(C)C)[C@@H]3N2C(=O)c2cnccn2)c1	-11	-17	/	-1
Cc1c(NC(=O)c2cccc(NC(=O)COc3ccccc3C#N)c2)c(=O)n(-c2ccccc2)n1C	65*	/	3	-14
C[C@H]1CN([C@@H](C)CO)C(=O)c2c(c3ccccc3n2C)-c2ccccc2CO[C@@H]1CN(C)C(=O)CCN(C)C	8	8	-3	59*
C=C1CCC[C@]2(C)C[C@H]3OC(=O)C(CNC(C)CC)[C@H]3CC12 (some centres undefined)	45	6	-5	-2
CC[n+]1c(/C=C/c2ccc(N(C)C)cc2)ccc2ccccc21	90*	/	/	20
C[C@@H]1CCCCO[C@H](CN(C)S(=O)(=O)c2ccccc2)[C@@H](C)CN([C@@H](C)CO)C(=O)c2cc(NC(=O)Nc3ccc(C(F)(F)F)cc3)ccc2O1	72*	1	-14	-12
COc1cccc(-c2cnc3c(NC=O)cc(-c4ccc(S(C)(=O)=O)cc4)cn23)c1	39	-4	-8	-26
COc1ccc(C(=O)N2[C@@H](C(C)C)COc3cc(Br)ccc3S2(=O)=O)cc1	65*	0	-4	-8
SMILES	PAX8 reporter	RAD54 branch	FN deposit inh	RAD52 anneal inh
C[C@@H]1CN([C@H](C)CO)C(=O)c2cc(NC(=O)Nc3ccc(F)cc3)ccc2O[C@@H](C)CCCCO[C@H]1CN(C)S(=O)(=O)c1cccs1	68*!	8	3	-75
Cc1ccc(C(=O)CN2C(=O)c3ccccc3S2(=O)=O)cc1	71*	-1	5	2
COc1ccc(CCNc2ncnc3sccc23)cc1OC	77*	/	-2	-8
O=C(NCc1ccc(F)cc1)OC1CC2CC1[C@H]1CCCCN1C2=O (some centres undefined)	-6	/	30*	-1
CCN1CCN(c2ccc(S(=O)(=O)N3CCOCC3)cc2NC(=O)c2cccc([N+](=O)[O-])c2)CC1	-1	/	/	-5
Cc1ccc(/C=N/n2c(-c3cccnc3)n[nH]c2=S)s1	11	/	-2	/
